From ChEMBL document CHEMBL5036345, “Identification of a dual acting SARS-CoV-2 proteases inhibitor through in silico design and step-by-step biological characterization” (Eur J Med Chem, 2021) come the findings set out here.

Data set [1] deals with SARS-CoV-2. As to the kind of experiment: Antiviral activity against Severe acute respiratory syndrome coronavirus 2 UC-1074 infected in African green monkey Vero cells assessed as reduction in plaque formation measured after 5 days by microscopic analysis. The data set is classed as functional, organism-based. The note with it: Severe acute respiratory syndrome coronavirus 2, UC-1074, Vero, 120 h.

A further data set concerns Vero. As to the kind of experiment: Cytotoxicity against African green monkey Vero cells assessed as reduction in cell viability by coulter counter method. In kind it is cell-based. As to conditions: chlorocebus sabaeus. The method, boiled down: (§1)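 Vero cells were treated with a compound dilution series in DMEM 2% FCS for 5 days at 37 °C, in parallel with the antiviral assay. MCC is the lowest concentration giving a microscopically detectable change in morphology. CC50 is the concentration halving cell number in mock-infected cultures, counted by Coulter counter.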

Data set [2] deals with SARS-CoV-2. The experiment in a line: Antiviral activity against Severe acute respiratory syndrome coronavirus 2 UC-1075 infected in African green monkey Vero cells assessed as reduction in plaque formation measured after 5 days by microscopic analysis. In kind it is functional, organism-based. As to conditions: Severe acute respiratory syndrome coronavirus 2, UC-1075, Vero, 120 h.

Data set [3] in a line: Cytotoxicity against African green monkey Vero cells assessed as effect on cell morphology by microscopic analysis. In kind it is cell-based. The note with it: chlorocebus sabaeus. The method, boiled down: as §1
Data set [4] is described as follows: Inhibition of SARS CoV-2 papain-like protease using Z-Arg-Leu-Arg-Gly-Gly-AMC as substrate preincubated for 30 mins followed by substrate addition and measured after 50 mins by multimode plate reader method. Details: species or system Severe acute respiratory syndrome coronavirus 2.
Data set [5] in a line: Inhibition of SARS CoV-2 main protease using DABCYL-KTSAVLQ1SGFRKM-E(EDANS)-NH2 as substrate preincubated for 30 mins followed by substrate addition and measured after 4 hrs by multimode microplate reader assay. Also noted: species or system Severe acute respiratory syndrome coronavirus 2.
The next data set has as its target Spike glycoprotein (Severe acute respiratory syndrome coronavirus 2, UniProt P0DTC2). As to the kind of experiment: Binding affinity to CM5 sensor chip immobilized SARS-CoV-2 spike glycoprotein assessed as dissociation constant by SPR analysis. The gist of the method: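 Spike protein (1.25 μM in 10 mM sodium acetate, pH 4.59) was amine-coupled to about 11500 RU, with the first channel as reference. Running buffer was 10× diluted HBS-P plus 5% DMSO. Compounds at 0.75–100 μM were injected at 25 °C and 20 μL/min, with 90 s association and 600 s dissociation. Runs were in triplicate; KD came from a global 1:1 fit.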
A general note: SPR reads the build-up and loss of mass on a sensor chip optically.

Structures are written as SMILES. Where a SMILES comes first, the peptide text is derived from it. [ ]: non-standard residue; d: D form. The star is where a group is joined. AllylGly = C=CC[C@H](N)C(=O)O; Boc = CC(C)(C)OC(=O)*; NHBn = c1ccc(CN*)cc1; NHtBu = CC(C)(C)N*; ClAc = O=C(CCl)*

What is called EC50 is the midpoint of the concentration-response curve. What is called CC50 is the concentration that lowers cell viability or growth by half. By IC50 is commonly meant the concentration that inhibits the measured activity by half. The term Kd denotes the concentration at which binding is half-saturated.

As for `CCC(CC)COC(=O)[C@H](C)N[P@](=O)(OC[C@H]1O[C@@](C#N)(c2ccc3c(N)ncnn23)[C@H](O)[C@@H]1O)Oc1ccccc1`, the figures for the EC50 with SARS-CoV-2 [1] and in the data set with SARS-CoV-2 [2] were 0.87 µM and 0.61 µM, respectively. For the same compound, the CC50 in the data set on Vero was more than 40 µM. Moreover, in data set [3], the MCC was more than 40 µM.
For `CC(C)C[C@H](NCc1ccc(-c2ccccc2)cc1)C(=O)N[C@@H](Cc1c[nH]c2ccccc12)C(=O)NCc1ccccc1`, the 50% inhibitory concentration (IC50) in data set [4] is more than 25 µM; in data set [5], 23.6 µM. In addition, the EC50 with SARS-CoV-2 [1] and in the data set with SARS-CoV-2 [2] was more than 4 µM throughout. The CC50 with Vero worked out at 34.7 µM. Besides, the MCC in data set [3] is more than 20 µM.
As for `C#CC[C@H](NC(=O)OC(C)(C)C)C(=O)N(Cc1ccccc1)Cc1cn(C)c2ccc(C(=O)OC)cc12`, the IC50 in data set [4] and in data set [5] was more than 25 µM in each case. For the same compound, the EC50 in the data set on SARS-CoV-2 [1] was found to be 4 µM; in the data set on SARS-CoV-2 [2], 20 µM. Also, the CC50 in the data set on Vero came to 8.09 µM. Further, at Spike glycoprotein, the Kd was 11.4 µM. In addition, the MCC in data set [3] was determined as 100 µM.
For the compound `COC(=O)c1ccc2c(c1)c(CN(CCc1ccc(-c3ccccc3)cc1)Cc1ccccc1)cn2CC(C)C`, the IC50 in data set [4] and in data set [5] was more than 25 µM throughout. Also, the EC50 is 5.98 µM with SARS-CoV-2 [1] and 0.44 µM in the data set with SARS-CoV-2 [2]. In addition, the CC50 with Vero was 31.5 µM. At Spike glycoprotein, the Kd was 3.26 µM. Besides, in data set [3], the MCC turned out to be 100 µM.
Take `CC(C)(C)NC(=O)[C@H](Cc1c[nH]c2ccccc12)NC(=O)[C@H](Cc1ccccc1)NCc1ccc(-c2ccccc2)cc1`: the IC50 in data set [4] and in data set [5] was more than 25 µM throughout. Further, the EC50 with SARS-CoV-2 [1] was found to be 2.19 µM; in the data set with SARS-CoV-2 [2], 2.01 µM. Besides, in the data set on Vero, the CC50 came to 1.49 µM. For the same compound, the Kd on Spike glycoprotein turned out to be 19 µM. In addition, the MCC in data set [3] was more than 100 µM.
As to `CC(C)C[C@H](NCc1ccc(-c2ccccc2)cc1)C(=O)N[C@@H](Cc1c[nH]c2ccccc12)C(=O)NC(C)(C)C`, the IC50 in data set [4] is more than 25 µM; in data set [5], 1.73 µM. Also, the EC50 in the data set with SARS-CoV-2 [1] and in the data set with SARS-CoV-2 [2] was more than 4 µM in each case. The CC50 in the data set with Vero worked out at 10.6 µM. For the same compound, the Kd on Spike glycoprotein was more than 25 µM. The MCC in data set [3] was found to be 20 µM.
In the case of `C#CC[C@H](NCc1ccccc1)C(=O)N[C@@H](Cc1c[nH]c2ccccc12)C(=O)NCc1ccc(-c2ccccc2)cc1`, the IC50 was more than 25 µM in data set [4] and 2.86 µM in data set [5]. In addition, the EC50 in the data set with SARS-CoV-2 [1] was 8.94 µM; with SARS-CoV-2 [2], 10.9 µM. Moreover, the CC50 in the data set with Vero was 51.5 µM. For the same compound, in data set [3], the MCC was not below 100 µM.
Turning to `C=CC[C@H](NCc1ccccc1)C(=O)N[C@@H](Cc1c[nH]c2ccccc12)C(=O)NCc1ccc(-c2ccccc2)cc1`, the IC50 in data set [4] and in data set [5] was more than 25 µM each time. The figures for the EC50 with SARS-CoV-2 [1] and with SARS-CoV-2 [2] were 63.1 µM and more than 20 µM, respectively. For the same compound, the CC50 in the data set with Vero was 78.4 µM. Moreover, at Spike glycoprotein, the Kd is more than 25 µM. Further, in data set [3], the MCC was more than 100 µM.
In the case of `C#CC[C@H](NCCC)C(=O)N[C@@H](Cc1c[nH]c2ccccc12)C(=O)NCc1ccc(-c2ccccc2)cc1`, the figures for the IC50 in data set [4] and in data set [5] were more than 25 µM and 22.7 µM, respectively. Also, the EC50 with SARS-CoV-2 [1] and in the data set on SARS-CoV-2 [2] was more than 20 µM throughout. The half-maximal cytotoxic concentration (CC50) in the data set with Vero worked out at 42.4 µM. In data set [3], the MCC is more than 100 µM.
Regarding `C#CC[C@H](NCc1ccc(-c2ccccc2)cc1)C(=O)N[C@@H](Cc1c[nH]c2ccccc12)C(=O)NC(C)(C)C`, the IC50 in data set [4] and in data set [5] was more than 25 µM throughout. The EC50 in the data set with SARS-CoV-2 [1] and with SARS-CoV-2 [2] was more than 4 µM in each case. Moreover, the CC50 with Vero came out at 4.67 µM. Also, at Spike glycoprotein, the Kd was more than 25 µM. In addition, the MCC in data set [3] amounted to 20 µM.
Take `CC(C)(C)NC(=O)[C@H](Cc1c[nH]c2ccccc12)NC(=O)[C@@H]1CCCN1C(=O)OC(C)(C)C` (Boc-Pro-Trp-NHtBu): the half-maximal inhibitory concentration (IC50) in data set [4] is more than 25 µM; in data set [5], 5.01 µM. The EC50 with SARS-CoV-2 [1] and in the data set on SARS-CoV-2 [2] was more than 100 µM each time. The CC50 with Vero was more than 100 µM. For the same compound, the Kd at Spike glycoprotein was more than 25 µM. The MCC in data set [3] is more than 100 µM.
On to `C=CC[C@H](NC(=O)CCl)C(=O)N[C@@H](Cc1c[nH]c2ccccc12)C(=O)NCc1ccccc1` (ClAc-[AllylGly]-Trp-NHBn), for which the IC50 in data set [4] amounted to 0.67 µM; in data set [5], 1.72 µM. Further, the EC50 in the data set with SARS-CoV-2 [1] was 0.32 µM; in the data set with SARS-CoV-2 [2], 1.37 µM. Moreover, the CC50 in the data set on Vero stood at 38.7 µM. In addition, the Kd on Spike glycoprotein was more than 25 µM. In addition, the MCC in data set [3] worked out at 100 µM.
